We go through one molecule from PMC3578163 (Chemical research in toxicology, 2013).

Read-outs that look alike come from different tables or passages of the source. Where only a bound is given, the exact number is not on record here.

Usually IC50 stands for the concentration that inhibits the measured activity by half. The term Kd denotes the constant that tells how readily two partners part at equilibrium. The kcat is the maximal rate divided by the concentration of active sites.

For one experiment, the target named is T1, hpol κ^19–526 (Homo sapiens, UniProt Q9UBT6).
T1 sequence (Q9UBT6 19-526): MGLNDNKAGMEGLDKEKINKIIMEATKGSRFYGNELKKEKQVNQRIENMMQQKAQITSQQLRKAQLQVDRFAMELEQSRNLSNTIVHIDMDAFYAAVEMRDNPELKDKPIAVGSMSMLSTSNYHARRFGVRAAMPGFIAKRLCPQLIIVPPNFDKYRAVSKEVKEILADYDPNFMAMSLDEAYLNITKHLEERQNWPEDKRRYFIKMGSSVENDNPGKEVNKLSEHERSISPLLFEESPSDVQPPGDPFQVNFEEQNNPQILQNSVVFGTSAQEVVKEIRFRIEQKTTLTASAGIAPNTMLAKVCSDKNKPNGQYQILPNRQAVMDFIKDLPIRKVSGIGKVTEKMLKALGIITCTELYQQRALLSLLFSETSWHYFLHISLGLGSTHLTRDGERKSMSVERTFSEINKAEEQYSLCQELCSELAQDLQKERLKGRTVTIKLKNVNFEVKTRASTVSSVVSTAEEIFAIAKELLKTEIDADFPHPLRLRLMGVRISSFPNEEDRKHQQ
As to the kind of experiment: polymerase-catalyzed primer extension. The note with it: read-out: IC50 for inhibition of DNA polymerase activity; five-minute time point; all four dNTPs 0.25 mM, MgCl2 5 mM; 20 nM enzyme, 200 nM DNA, 37 °C. It is filed as biochemical.

The next experiment has as its target T2, hpol η^1–437 (Homo sapiens, UniProt Q9Y253).
T2 sequence (Q9Y253 1-437): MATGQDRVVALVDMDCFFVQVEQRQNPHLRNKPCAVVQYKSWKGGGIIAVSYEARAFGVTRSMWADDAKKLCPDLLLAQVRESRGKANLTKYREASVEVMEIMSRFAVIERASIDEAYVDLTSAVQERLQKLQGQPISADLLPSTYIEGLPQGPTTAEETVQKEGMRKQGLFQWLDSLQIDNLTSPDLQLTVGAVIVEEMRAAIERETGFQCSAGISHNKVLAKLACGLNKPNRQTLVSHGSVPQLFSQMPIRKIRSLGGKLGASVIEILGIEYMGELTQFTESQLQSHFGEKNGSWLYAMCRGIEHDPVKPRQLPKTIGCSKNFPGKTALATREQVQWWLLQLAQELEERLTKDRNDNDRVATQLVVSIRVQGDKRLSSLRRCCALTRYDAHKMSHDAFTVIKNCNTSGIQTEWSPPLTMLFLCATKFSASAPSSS
The experiment can be described thus: polymerase-catalyzed primer extension. It is filed as biochemical. To be noted: read-out: IC50 for inhibition of DNA polymerase activity; all four dNTPs 0.25 mM, MgCl2 5 mM; 20 nM enzyme, 200 nM DNA, 37 °C.

The next experiment addresses T3, hpol ι^1–446 (Homo sapiens, UniProt Q9UNA4).
T3 sequence (Q9UNA4 1-446): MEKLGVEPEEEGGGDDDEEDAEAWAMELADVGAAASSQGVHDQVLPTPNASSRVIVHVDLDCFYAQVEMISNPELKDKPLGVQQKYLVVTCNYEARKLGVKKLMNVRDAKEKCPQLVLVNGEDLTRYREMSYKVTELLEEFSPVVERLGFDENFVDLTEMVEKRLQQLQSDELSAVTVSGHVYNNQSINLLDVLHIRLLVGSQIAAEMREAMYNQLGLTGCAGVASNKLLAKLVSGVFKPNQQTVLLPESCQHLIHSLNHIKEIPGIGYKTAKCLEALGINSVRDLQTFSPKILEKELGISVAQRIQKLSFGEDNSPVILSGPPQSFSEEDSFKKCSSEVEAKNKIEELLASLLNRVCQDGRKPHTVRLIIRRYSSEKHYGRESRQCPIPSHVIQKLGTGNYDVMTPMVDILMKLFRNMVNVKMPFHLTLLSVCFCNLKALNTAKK
As to the kind of experiment: polymerase-catalyzed primer extension. To be noted: read-out: IC50 for inhibition of DNA polymerase activity; all four dNTPs 0.25 mM, MgCl2 5 mM; 20 nM enzyme, 200 nM DNA, 37 °C. It is filed as biochemical.

For experiment [1], the target named is T4, hpol ι^26–446 (Homo sapiens, UniProt Q9UNA4).
T4 sequence (Q9UNA4 26-446): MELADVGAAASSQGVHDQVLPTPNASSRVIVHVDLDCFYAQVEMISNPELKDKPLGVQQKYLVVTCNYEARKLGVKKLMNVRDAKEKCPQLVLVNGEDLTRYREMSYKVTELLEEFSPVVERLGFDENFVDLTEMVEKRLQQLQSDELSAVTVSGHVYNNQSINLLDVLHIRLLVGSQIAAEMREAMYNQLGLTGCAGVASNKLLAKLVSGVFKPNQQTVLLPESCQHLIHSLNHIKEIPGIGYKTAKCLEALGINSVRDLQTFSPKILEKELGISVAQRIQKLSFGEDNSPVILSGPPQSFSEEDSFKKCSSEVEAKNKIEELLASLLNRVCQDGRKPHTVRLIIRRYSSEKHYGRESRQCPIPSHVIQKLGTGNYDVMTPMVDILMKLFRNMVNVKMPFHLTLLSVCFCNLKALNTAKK
It is filed as binding. The note with it: for Kd: read-out: Kd,DNA (polymerase binding to primer-template DNA). The method, boiled down:
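Recombinant human polymerase (His/GST-tagged, expressed in E. coli BL21(DE3), tags cleaved) titrated into 2 nM FAM-labelled 13/18-mer primer-template at 25 °C. Buffer: 50 mM HEPES pH 7.5, 10 mM KOAc, 10 mM MgCl₂, 0.1 mM ZnCl₂, 0.1 mM EDTA, 10% DMSO, 0.1 mg/mL BSA. MK886 at 0–250 μM, with DMSO as control. Polarization read at ex 485/em 525 nm. Kd fitted with total DNA held constant.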

In experiment [2] the target is T4, hpol ι^26–446. It is filed as biochemical. The note with it: for kcat: dTTP. In short, it runs like this: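 Tripartite substrate built by annealing an unlabelled 19-mer primer, a TAMRA-labelled 10-mer reporter and a BHQ2-labelled 29-mer template (1.4:1:1.5); 50 nM substrate used. Enzyme at 5 nM in 50 mM Tris-HCl pH 8.0, 0.01% Tween-20, 2 mM DTT, 40 mM KCl, 0.25 mM MnCl₂, 25 °C. Inhibitor or DMSO present; dTTP 1–200 μM. Fluorescence (ex 525/em 598 nm) read continuously up to 60 min. Linear-phase velocities fitted to a hyperbola.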

Experiment [3] has as its system DNA synthesis in cell culture. The note with it: cited from earlier work.
The subject of experiment [4] is peroxisome proliferator activated receptor alpha (PPARα). The note with it: FLAP-independent inhibition of PPARα; cited from earlier work.

Take `CC(C)c1ccc2c(c1)c(SC(C)(C)C)c(CC(C)(C)C(=O)O)n2Cc1ccc(Cl)cc1` [MK886, 3-[1-(4-chlorobenzyl)-3-t-butyl-thio-5-isoproylindol-2-yl]-2,2-dimethylpropanoic acid]: the IC50 on hpol κ^19–526 was 63.8 ± 1.7 µM; at hpol η^1–437 it was 45.8 ± 8.4 µM; on hpol ι^1–446 it was 15.1 ± 2.1 µM. Also, at hpol ι^26–446 [1] (10 μM MK886), the “change in the affinity for DNA relative to the DMSO control” value was “no observed change”. Besides, at hpol ι^26–446 [1] (MK886 at or above 100 μM), the “fold increase in the Kd,DNA” value is above 2 fold. Moreover, the Kd at hpol ι^26–446 [1] (100 μM MK886) amounted to 0.0188 ± 0.0027 µM; at hpol ι^26–446 [1] (150 μM MK886), 0.0164 ± 0.0021 µM; at hpol ι^26–446 [1] (250 μM MK886), 0.0388 ± 0.0171 µM. Moreover, the kcat on hpol ι^26–446 [2] (20 μM MK886, fluorescence-based assay) amounted to 0.0733 ± 0.0017 s⁻¹; at hpol ι^26–446 [2] (40 μM MK886, fluorescence-based assay) it was 0.0717 ± 0.0017 s⁻¹; at hpol ι^26–446 [2] (60 μM MK886, fluorescence-based assay), 0.0683 ± 0.0033 s⁻¹. In addition, the “Fold decrease in kcat/KM,dNTP” value stood at 1.6 on hpol ι^26–446 [2] (20 μM MK886 vs no inhibitor), 2.1 at hpol ι^26–446 [2] (40 μM MK886 vs no inhibitor) and 2.4 at hpol ι^26–446 [2] (60 μM MK886 vs no inhibitor). Also, the “mechanism of inhibition of DNA polymerase activity” value on hpol ι^26–446 [2] (fluorescence-based assay, diminished kcat and increased KM,dNTP) is given as “mixed-type inhibition”. The “concentration at which DNA synthesis/replication is inhibited” value in experiment [3] is at least 1 µM. Besides, the “concentration at which apoptosis is induced” value in experiment [4] is “above 10 μM”.
